ChEMBL document CHEMBL1154995, “Synthesis of azaisoflavones and their inhibitory activities of NO production in activated microglia” (Bioorg Med Chem Lett, 2008)
Active and inactive are the calls of the source. The calls are words filed in the database; no cut-off is given here.

Columns and labels:
BV-2 [1] = test: Inhibition of NO production in LPS-activated mouse BV2 cells at 10 uM after 24 hrs by Griess method relative to control; assay type: functional; conditions: for inhibition at 10 µM: BV-2, 24 h
Outline: (§1)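 Murine BV-2 microglia stimulated with LPS 100 ng/mL with or without sample for 24 h; nitrite in culture medium measured by Griess reaction. Percent inhibition relative to LPS control at 10 μM, n = 3; IC50 also derived.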

BV-2 [2] = test: Inhibition of NO production in LPS-activated mouse BV2 cells after 24 hrs by Griess method; assay type: functional, cell-based; conditions: BV-2, 24 h; outline: as §1
BV-2 [3] = test: Inhibition of iNOS expression in LPS-activated mouse BV2 cells at 1-10 uM after 6 hrs by Western blot; assay type: functional, cell-based
Outline: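 BV-2 cells treated 6 h with compound (1–10 μM) during LPS (100 ng/mL) activation; protein assessed by blotting with anti-tubulin as loading control; representative of three independent experiments.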

[4] = Cytotoxicity against mouse BV2 cells assessed as cell viability at 10 uM by MTT assay; assay type: cell-based; conditions: bv-2, 10 µM
Outline: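 BV-2 microglia viability determined by MTT assay alongside the LPS (100 ng/mL) nitrite experiment.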

| SMILES | inhibition at 10 µM (BV-2 [1]) [%] | IC50 (BV-2 [2]) [µM] | Activity (BV-2 [3]) | Activity [4] | Activity (BV-2 [1]) |
| --- | --- | --- | --- | --- | --- |
| CCn1cc(-c2ccc(OC)cc2)c(=O)c2ccccc21 | 14.9 | 25.8 |  |  |  |
| CCn1cc(-c2ccc(OC)cc2)c(=O)c2c(OC)cc(OC)cc21 | 27.3 | 17.6 |  |  |  |
| CCn1cc(-c2ccc(O)cc2)c(=O)c2c(O)cc(O)cc21 [AZAISOFLAVONE] | 58.1 | 7.83 | Dose-dependent effect |  |  |
| COc1ccc(-c2cn(C)c3ccccc3c2=O)cc1 | 31.9 | 18.8 |  |  |  |
| Cn1cc(-c2ccc(O)cc2)c(=O)c2ccccc21 | 47.4 | 9.91 |  |  |  |
| COc1ccc(-c2c[nH]c3ccccc3c2=O)cc1 |  |  |  | Toxic | inactive |
| O=c1c(-c2ccc(O)cc2)c[nH]c2cc(O)cc(O)c12 | 45 | 10.9 |  |  |  |
| COc1ccc(-c2c[nH]c3cc(OC)cc(OC)c3c2=O)cc1 | 23.2 | 20.5 |  |  |  |
| COc1ccc(-c2c[nH]c3cc(OC)ccc3c2=O)cc1 |  |  |  | Toxic | inactive |
| O=c1c(-c2ccc(O)cc2)c[nH]c2ccccc12 | 29.5 | 15.6 |  |  |  |
| Cn1cc(-c2ccc(O)cc2)c(=O)c2c(O)cc(O)cc21 | 39.3 | 13.3 |  |  |  |
| CCn1cc(-c2ccc(O)cc2)c(=O)c2ccccc21 | 27 | 18.5 |  |  |  |
